MrgX1 ag: activates human MrgX1 receptor signaling; Q96LB2; MrgX1-HEK293 cells, Fluo-4 calcium fluorescence, agonist mode; hits give high values; B-score at 10 µM; 310,000 tested, 0.44% active;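 active = calcium response B-score plate-corrected fluorescence ratio at least 3 library SD, with starting fluorescence B-score inside 5 SD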
Target sequence (Q96LB2 whole entry, looked up): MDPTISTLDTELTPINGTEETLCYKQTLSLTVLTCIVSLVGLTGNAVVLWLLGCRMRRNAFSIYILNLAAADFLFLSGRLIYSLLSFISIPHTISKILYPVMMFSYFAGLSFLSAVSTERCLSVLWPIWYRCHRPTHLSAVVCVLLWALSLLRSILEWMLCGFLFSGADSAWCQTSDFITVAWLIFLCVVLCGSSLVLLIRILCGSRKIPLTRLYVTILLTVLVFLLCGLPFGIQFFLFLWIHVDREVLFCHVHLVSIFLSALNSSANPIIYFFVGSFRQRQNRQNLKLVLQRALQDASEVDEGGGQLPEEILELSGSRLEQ
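times = overnight plating, then 30 min 37 °C plus 30 min room-temperature dye loading | assay system = stable human MrgX1 HEK293 cell line | input = fifteen thousand cells per well | signal = kinetic calcium dye fluorescence, Fluo-4 NW | dosing = compound delivered in addition one of three | read-out = B-scored fluorescence response ratio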
MrgX1 allo act: human MrgX1 positive allosteric modulation, primary screen | Q96LB2 | MrgX1-HEK293, Fluo-4 calcium flux, FDSS; hits give high values | B-score at 10 µM | 310,000 tested, 0.63% active;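 active = plate-corrected calcium response at least 3 library SD above typical, normal starting fluorescence, not activating the receptor alone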;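 note: compound read alongside a low EC10 to EC30 dose of BAM8-22 agonist; peak minus trough fluorescence over baseline measured at the second addition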
RGS4 inh: inhibitors of human RGS4. B-score at 10 µM. 310,000 tested, 0.45% active. AID 463165. P49798. HEK293 M3R/RGS4 inducible, Fluo-4 calcium flux; hits give high values; triggered by carbachol at its EC20;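 active = B-score, a plate-corrected calcium signal, over three deviations above library mean, with baseline fluorescence within five deviations of library mean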;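 note: RGS4 expression induced by doxycycline in cells with stable M3 receptor; B-score is computed from the integrated fluorescence ratio over baseline after carbachol; higher B-score means a larger calcium signal and so more RGS4 inhibition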
Target sequence (P49798 whole entry, looked up): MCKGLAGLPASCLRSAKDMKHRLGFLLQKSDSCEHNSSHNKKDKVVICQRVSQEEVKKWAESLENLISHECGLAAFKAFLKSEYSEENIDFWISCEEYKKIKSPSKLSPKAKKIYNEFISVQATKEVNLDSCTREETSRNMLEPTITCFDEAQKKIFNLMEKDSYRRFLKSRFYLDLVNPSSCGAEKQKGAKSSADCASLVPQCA
RGS4 pot: RGS4 potentiation or activation | HEK293 M3R/inducible RGS4, carbachol calcium flux Fluo4; hits give low values | B-score at 10 µM | 310,000 tested, 0.92% active | AID 463111;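 active = B-score of the integrated calcium signal more than 4 SD below the library mean, with starting fluorescence not abnormally high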;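 note: negative B-score means reduced calcium response which marks RGS4 activation or potentiation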
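Material: Inducible-RGS4 HEK293 cells carrying M3 receptor; also added: carbachol at ECmax as muscarinic agonist stimulus; incubation: compound preincubation 20 min at room temperature before agonist; signal: Fluo4-AM (2 µM) calcium-flux fluorescence, kinetic read; measure: integrated calcium ratio converted to B score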
MrgX1 antag: human MrgX1 receptor antagonism, primary screen. Q96LB2. AID 588676. B-score at 10 µM. MRGX1-HEK293 calcium flux, Fluo-4, BAM8-22 antagonism; hits give low values. 310,000 tested, 1.3% active;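 active = calcium-response B-score plate-corrected more than 3 library SD below zero, starting fluorescence within 5 deviations, no agonist response on first addition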;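 note: peak minus trough fluorescence over baseline after final BAM8-22 challenge near maximal dose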
RGS4 inh valid: RGS4 inhibitor validation | shares compounds with RGS4 inh | HEK293 M3R/RGS4, carbachol calcium Fluo-4 fluorescence; carbachol added at its EC20; 0 = buffer wells, 100 = carbachol control | calcium response, % at 10 µM | 1,700 tested, 65% active | AID 492999;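 active = duplicate-averaged calcium response above the buffer-only control mean plus 5 SD of those controls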;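 note: integrated fluorescence ratio F max minus min over baseline F0; higher response in RGS4-induced cells means RGS4 inhibition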
RGS4 uninduced: counter-screen for RGS4 inhibitors: effect in non-induced cells | HEK293 M3R non-induced, carbachol calcium Fluo-4; submaximal (EC20) carbachol stimulus; buffer wells 0%, carbachol control wells 100% | shares compounds with RGS4 inh | 1,900 tested, 20% active | AID 493000 | activity (percent), % at 10 µM; call rule not given here;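 note: RGS4 induction absent so cells express M3R without RGS4; higher means more calcium signal and flags a non-specific hit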
RGS4 inh ctr2: second RGS4 inhibitor counter-screen in uninduced cells lacking carbachol. shares compounds with RGS4 inh. HEK293 M3R/RGS4 non-induced, Fluo-4 calcium, no carbachol; normalised: buffer wells 0%, carbachol wells 100%. calcium response (agonist-mode artifact), % at 10 µM. 1,900 tested, 22% active;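 active = duplicate-averaged calcium rise in uninduced cells above buffer wells' mean plus 5 SD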
Active calls of the source: *; i = inactive; · = no result shown. Shown are actives, neighbours in structure and some others; about 3.5% of the full set was active somewhere.

SMILES	MrgX1 ag	MrgX1 allo act	RGS4 inh	RGS4 pot	MrgX1 antag	RGS4 inh valid	RGS4 uninduced	RGS4 inh ctr2
COc1cc(C2C3=C(CCCC3=O)Nc3ccc4ncccc4c32)ccc1O (stereo not drawn)	i	i	i	i	i	·	·	·
CCc1ccc(S(=O)(=O)/N=C2\C=CC(=O)c3ccccc32)cc1	i	i	i	i	i	·	·	·
C=CCN(C(=O)c1ccccn1)C(C(=O)NCc1ccccc1)c1ccccc1F (stereo not drawn)	i	i	i	i	i	·	·	·
Nc1c(C(=O)N2CCOCC2)sc2nc(N3CCOCC3)c3c(c12)CCCC3	i	i	i	i	i	·	·	·
CCOc1ccc(CN(C)C(=O)c2ccc(NC(=O)CC3SC(N4CCCC4)=NC3=O)cc2)cc1 (stereo not drawn)	i	i	i	i	i	·	·	·
Cc1ccc(S(=O)(=O)/N=C2/NC(=O)/C(=C/c3ccccc3)S2)cc1	i	i	i	i	i	i	i	i
Cc1cccc(NC(=O)CC2C(=O)NCCN2C(=O)Nc2ccc(Cl)cc2)c1 (stereo not drawn)	i	i	9.09*	i	i	26.0%*	46.0%*	i
COC(=O)c1c(NC(=O)CC2SC(N)=NC2=O)sc2c1CCC(C(C)(C)C)C2 (stereo not drawn)	i	i	12*	i	i	43.0%*	i	i
Cc1ccsc1-c1nc(CN2CCCC2c2ccc(F)cc2)c(C)o1 (stereo not drawn)	i	i	i	i	i	·	·	·
C/C(=N/NC(=O)CNc1ccc(C)cc1)c1ccc(Cl)cc1	i	i	5.55*	i	i	7.0%*	i	i
O=C(CC1C(=O)NCCN1C(=O)Nc1ccc(F)cc1)Nc1cc(Cl)ccc1Cl (stereo not drawn)	i	i	i	i	i	·	i	10.0%*
CC(C)C(=O)N1CCN(c2nc(-c3ccc(Cl)cc3)cs2)CC1	i	i	5.45*	i	i	18.0%*	i	i
O=C(NC1CCCCC1)C12CC3CC(CC(Cl)(C3)C1)C2	i	i	i	i	i	·	·	·
O=C1N=c2ccccc2=C1c1c(O)n(-c2cccc(F)c2)[nH]c1=O	i	i	6.99*	i	i	21.0%*	i	i
CCOC(=O)[C@@H]1[C@H]2COc3ccccc3[C@@H]2N2C(=O)N(c3ccccc3)C(=O)[C@@]12C	i	i	i	i	i	i	i	i
COc1cc(/C=C/C(=O)O)cc(S(=O)(=O)NC2CC2)c1OC	i	i	i	i	i	·	·	·
CCc1cc(-c2[nH]ncc2-c2ccc([N+](=O)[O-])cc2)c(O)cc1OC	i	25.6*	12.3*	i	i	34.0%*	i	i
CCCNc1c(NC(=O)c2cccs2)c(=O)oc2ccccc12	i	i	i	i	i	·	·	·
Cc1ccc(NC2CCCN(C(=O)CCn3nccc3C)C2)cc1C (stereo not drawn)	i	i	i	i	i	·	·	·
CCOC(=O)[C@@H]1[C@H]2COc3ccccc3[C@H]2N2C(=O)N(c3ccccc3)C(=O)[C@]12C	i	i	i	i	i	i	i	i
CC(=O)Nc1ccc(S(=O)(=O)/N=C2/NC(=O)/C(=C\c3ccco3)S2)cc1	i	i	i	i	i	·	·	·
COc1cc(C(C[N+](=O)[O-])c2c(-c3ccccc3)cc3ccccn23)cc(OC)c1OC (stereo not drawn)	i	i	i	i	i	·	i	i
O=C(O)CCC(=O)NCc1c(Cl)cccc1Sc1ccc(Cl)cc1	i	i	i	i	i	·	·	·
O=C(NCc1cccnc1)/C(=C/c1ccc(Cl)cc1)NC(=O)c1ccccc1	i	i	i	i	i	i	i	i
O=C(COc1cc(F)ccc1[N+](=O)[O-])NCCCc1ccccc1	i	i	i	i	i	·	·	·
SMILES	MrgX1 ag	MrgX1 allo act	RGS4 inh	RGS4 pot	MrgX1 antag	RGS4 inh valid	RGS4 uninduced	RGS4 inh ctr2
CCc1nnc(NC(=O)c2nn(-c3ccccc3)nc2C)s1	i	i	i	i	i	·	·	·
CCn1ccnc1CN1CCc2c([nH]c3ccccc23)C1C(C)(C)C (stereo not drawn)	i	i	i	i	i	·	·	·
N#C/C(=C/c1ccc(O)cc1)C(=O)NCc1ccc(Cl)cc1	i	i	i	i	i	i	i	i
CCS(=O)(=O)CCSc1nc2ccccc2s1	i	i	i	i	i	·	·	·
COc1cnc(-c2ccccn2)nc1Oc1ccc(Cl)c2ccccc12	i	i	10.4*	i	i	16.5%*	i	i
CCOC(=O)N1CCc2c(sc3c2c(=O)n(Cc2ccccc2)c(=O)n3Cc2ccccc2F)C1	i	i	7.34*	i	i	56.5%*	33.5%*	i
CCOC(=O)[C@@H]1[C@H]2COc3ccccc3[C@@H]2N2C(=O)N(c3ccc(F)cc3)C(=O)[C@]12C	i	i	i	i	i	i	i	i
C=CCn1c(SCc2nc3ccccc3c(=O)[nH]2)nc2scc(C3CC3)c2c1=O	i	i	i	i	i	·	·	·
O=[N+]([O-])c1ccc(NC2CCCC2)cc1	i	i	i	i	i	·	·	·
O=C(c1ccc(-n2cncn2)c([N+](=O)[O-])c1)N1CCN(S(=O)(=O)c2ccccc2F)CC1	i	i	i	i	i	·	·	·
CCC(Oc1ccc(F)cc1)C(=O)N1CCCCCCC1 (stereo not drawn)	i	i	i	i	i	·	·	·
Cc1ccc(-c2nc3c(c(=O)[nH]c(=O)n3Cc3ccccc3)n2Cc2ccccc2)o1	·	·	8.18*	i	·	24.0%*	i	7.0%*
Cc1ccc(NC(=O)c2oc3ccc(S(=O)(=O)N4CCOCC4)cc3c2C)c(C)c1	i	i	i	i	i	·	·	·
O=C(NCc1cn2ccsc2n1)c1cccc(C(F)(F)F)c1	i	i	i	i	i	·	·	·
COc1ccc(/C=C2/C(=O)N(c3ccccc3)N=C2C)cc1OC	i	i	i	i	i	i	i	i
O=C1ON=C(c2ccccc2)/C1=C/c1ccc(O)c(O)c1	i	i	5.72*	i	i	26.5%*	i	53.0%*

Screening data deposited in PubChem BioAssay by Johns Hopkins Ion Channel Center.
